2 compounds from ChEMBL document CHEMBL1250501, “Anti-tubercular agents. Part 5: synthesis and biological evaluation of benzothiadiazine 1,1-dioxide based congeners” (Eur J Med Chem, 2010) can be followed below.

In series [1] the test system is Mycobacterium tuberculosis. Put plainly: Antimycobacterial activity against Mycobacterium tuberculosis H37Rv after 3 to 4 weeks by broth microdilution assay. The format is functional. The procedure, abridged:
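MIC by broth microdilution on compounds active in a single-concentration primary screen. Plates incubated 3–4 weeks at 37 °C in a CO₂ incubator. Wells read visually for absence of growth turbidity.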
Background: Dilution methods test growth across graded concentrations, often in twofold steps.

In series [2] the test system is Mycobacterium tuberculosis. In words: Antimycobacterial activity against Mycobacterium tuberculosis H37Rv infected in BALB/c mouse lung assessed as reduction of bacterial load at 10 mg/kg, po administered 1 week after infection measured after 4 weeks. Type of series: functional. In outline: (§1)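 Female BALB/c mice, 6 weeks old, 20–22 g, acclimatised one week. Infected intranasally with about 1.5 × 10⁶ CFU of H37Rv grown 10 days in 7H9/ADC. Treatment began 1 week post-infection, given orally in 50% PEG in water, for 4 weeks. Lungs and spleens homogenised in saline with 0.05% Tween 80. Duplicate 10-fold dilutions plated on 7H10/OADC, 37 °C, 5% CO₂, 4–6 weeks. Result expressed as log₁₀ CFU per organ versus untreated controls.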

Series [3] is described as follows: Cytotoxicity against mouse AML-12 cells assessed as cell viability at 25 ug/ml after 24 hrs by MTT assay. Type of series: cell-based. Conditions: read-out: Activity. In outline: (§2)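 AML-12 hepatocytes in 96-well format, in DMEM with 10% FCS. Exposed to test material at 2–100 µg/mL for 24 h at 37 °C in CO₂. MTT then added for 3 h and formazan formation read. Percentage cytotoxicity calculated relative to untreated cells.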
Background: Tetrazolium assays rely on reduction of a dye to a coloured formazan, in cell work by metabolically active cells.

The nature of series [4]: Cytotoxicity against mouse AML-12 cells assessed as cell viability at 50 ug/ml after 24 hrs by MTT assay. Conditions: read-out: Activity. The format is cell-based. In outline:
as §2

The nature of series [5]: Cytotoxicity against mouse AML-12 cells assessed as cell viability at 2 ug/ml after 24 hrs by MTT assay. Type of series: cell-based. As to conditions: read-out: Activity. The procedure, abridged:
as §2

Series [6] can be described thus: Cytotoxicity against mouse AML-12 cells assessed as cell viability at 5 ug/ml after 24 hrs by MTT assay. The format is cell-based. Conditions: read-out: Activity. The procedure, abridged: as §2
For series [7], the system named is Mycobacterium tuberculosis. Put plainly: Antimycobacterial activity against Mycobacterium tuberculosis H37Rv infected in BALB/c mouse spleen assessed as reduction of bacterial load at 25 mg/kg, po administered 1 week after infection measured after 4 weeks. Type of series: functional. The procedure, abridged:
as §1

The subject of series [8] is Mycobacterium tuberculosis. In words: Antimycobacterial activity against Mycobacterium tuberculosis H37Rv infected in BALB/c mouse lung assessed as reduction of bacterial load at 25 mg/kg, po administered 1 week after infection measured after 4 weeks. The format is functional. The procedure, abridged: as §1
Series [9] in a line: Cytotoxicity against mouse AML-12 cells assessed as cell viability at 100 ug/ml after 24 hrs by MTT assay. The format is cell-based. Conditions: read-out: Activity. In outline: as §2
The nature of series [10]: Cytotoxicity against mouse AML-12 cells assessed as cell viability at 10 ug/ml after 24 hrs by MTT assay. The format is cell-based. Conditions: read-out: Activity. The procedure, abridged:
as §2

In brackets after ≈: the same amount, converted by molar mass.

With `CO[C@H]1/C=C/O[C@@]2(C)Oc3c(C)c(O)c4c(O)c(c(/C=N/N5CCN(C)CC5)c(O)c4c3C2=O)NC(=O)/C(C)=C\C=C\[C@H](C)[C@H](O)[C@@H](C)[C@@H](O)[C@@H](C)[C@H](OC(C)=O)[C@@H]1C` [RIFAMPIN], the MIC – broadly, the lowest concentration that inhibits growth of the organism – in series [1] amounted to 0.25 µg/mL (≈ 0.304 µM). The log10cfu in series [2] amounted to 3.8.
As for `O=[N+]([O-])c1ccc(/C=N/NC2=NS(=O)(=O)c3ccccc3N2c2ccccc2)o1`, the viability at 24 h, 25 ug/ml in [3] came out at 8.5%. The viability at 24 h, 50 ug/ml in series [4] stood at 8.7%. For the same compound, the viability at 24 h, 2 ug/ml in series [5] amounted to 2.4%. The viability at 24 h, 5 ug/ml in series [6] amounted to 9%. Further, the log10cfu in series [7] was 2; in [8], 4.8. The viability at 24 h, 100 ug/ml in series [9] was determined as 14.9%. Also, the viability at 24 h, 10 ug/ml in series [10] was determined as 9.1%.
